Hits are enriched below; roughly 1.8% of the tested compounds scored in any of these assays.
eIF4E 4G PPI = blocks eIF4E binding to eIF4G | actives 0.37% (n = 220,000) | TR-FRET eIF4E-eIF4GI(517-606) binding, 2 h | inhibition, % at 21.7 µM;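 active means inhibition above about 30%, limit read from the data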;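 further: 0% = full FRET control wells and 100% = background wells lacking eIF4GI fragment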
HCV core dimer = HCV core protein dimerization inhibition; TR-FRET GST/Flag-core106 dimerization, 1536-well; inhibition, % at 5 µM; actives 0.33% (n = 300,000);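 active means inhibition above the mean of all tested compounds plus 3 SD, set per screening campaign, cut at about 45% in these data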
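Material: GST/Flag-tagged HCV core106 proteins. Incubation: 4 h, 22.5 °C incubation. Read-out basis: inhibition (%) from 671 over 617 nm ratio. Measured by: TR-FRET, excitation 340 nm, emission 617 and 671 nm.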
MLLE-PAM2 inh = blocks PAM2 peptide binding to the PABP1 MLLE domain | inhibition, % at 20 µM | GST-MLLE / FITC-PAM2 fluorescence polarization | actives 0.36% (n = 360,000); in the data active means inhibition above about 35%, passing the limit was not always enough;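 further: plate controls were DMSO wells with GST-MLLE for no effect and wells lacking GST-MLLE protein for full effect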
UBC9 SUMO inh = inhibitors of human SUMOylation (UBC9) | P63279 | HTRF SUMOylation assay, SAE1/SAE2 + UBC9, in vitro | inhibition, % at 35 µM | actives 0.36% (n = 290,000) | AID 2006; in the data active means inhibition above about 50%, passing the limit was not always enough; inconclusive means no clear call, values can overlap the other calls
Target sequence (P63279 whole entry, looked up): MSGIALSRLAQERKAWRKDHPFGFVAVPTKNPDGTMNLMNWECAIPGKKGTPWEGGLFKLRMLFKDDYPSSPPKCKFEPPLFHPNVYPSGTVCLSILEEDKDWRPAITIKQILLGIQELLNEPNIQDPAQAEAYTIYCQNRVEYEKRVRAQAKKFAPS
PABP FP inh = blocks human PABP binding to poly(A) RNA. AID 2014. actives 1% (n = 290,000). calls only at 35 µM. P11940. fluorescence polarization;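 further: calls also rest on retests at 20 µM and on dose response follow-up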
eIF4H inh = inhibitors of RNA binding by human eIF4H; actives 0.94% (n = 290,000); AID 2012; inhibition, % at 35 µM; eIF4H fluorescence polarization binding assay; Q15056;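 further: calls also rest on retests at 20 µM and on dose response follow-up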
An asterisk follows results filed as active; i = inactive; u = inconclusive; x = not tested or not shown; + = active, no number. Unless noted, how the calls were made is not given here.

SMILES | eIF4E 4G PPI | HCV core dimer | MLLE-PAM2 inh | UBC9 SUMO inh | PABP FP inh | eIF4H inh
CC(C)(C)c1ccc(OCc2ccc(C(=O)Nc3cccnc3)o2)cc1 | x | 8.9 | 6.8 | -36.4 | i | 3.7
O=c1c(Cl)c(Cl)cnn1Cc1nnc(-c2ccc(Cl)cc2)o1 | 10.0 | x | -52.7 | 14.1 | i | 28.2
CSc1ncc(CN2CCCC(C(=O)Nc3ccc(-c4ccco4)cc3)C2)cn1 (stereo not drawn) | x | 57.3* | -19.5 | -2.9 | i | 61.8
CCc1cc(=O)oc2cc(C)c(CN3CCCCC3)c(O)c12 | -3.8 | 16.0 | 34.4 | 38.0 | + | 69.7*
Nc1nc2c(s1)COc1ccccc1-2 | -1.8 | 2.7 | 3.2 | -1.8 | i | -6.2
COCc1cc(C)c(C#N)c(=S)[nH]1 | 5.8 | 1.0 | 37.0* | -1.1 | i | -6.8
CN(c1ccc(C(=O)NC2CCCCC2)cc1)S(=O)(=O)c1ccccc1 | x | -1.1 | 11.2 | 18.6 | i | -6.1
O=C(CN1CCN(Cc2ccccc2Cl)CC1)N/N=C/C=C/c1ccco1 | -1.0 | 1.5 | -14.1 | 6.3 | i | 0.8
COC(=O)c1ccc(NC(=O)CN2CCN(CC#N)CC2)cc1 | x | -8.4 | 19.8 | 8.4 | i | 7.9
O=C(NCc1cccc(CNC(=O)c2ccco2)c1)c1ccco1 | -12.1 | -0.6 | 14.8 | 2.3 | i | -3.5
CCOc1ccccc1-c1nc(-c2cc3ccccc3nc2OC)no1 | -7.0 | -11.8 | -20.1 | -14.7 | i | 54.3*
COc1cccc(=O)c2c(C)n(CC(=O)c3ccccc3)c(C)c12 | 4.8 | 67.4* | -49.6 | 3.6 | i | 95.7
Cc1cc(O)c(/C=N/OCc2ccc(Cl)cc2Cl)c(=O)o1 | 75.6* | -1.1 | -3.8 | 10.6 | i | -9.5
CCCCC(=O)Nc1cccc(C(C)O)c1 (stereo not drawn) | -1.9 | -1.4 | x | 16.0 | i | -2.5
COCCn1c(=NC(=O)c2ccc3c(c2)OCO3)c(C#N)cc2c(=O)n3cccc(C)c3nc21 | -0.6 | x | x | 23.7 | i | 3.0
CCOC(=O)C(C)Sc1nnc(Cc2cc(=O)[nH]c(=O)[nH]2)n1-c1ccc(Cl)cc1 (stereo not drawn) | 7.5 | 1.5 | 44.6* | 17.2 | i | 1.5
CCOc1ccc(-c2ccc(/C=C3/C(=N)N4C(C)=CSC4=NC3=O)o2)c([N+](=O)[O-])c1 | 14.0 | 36.0 | -9.7 | 23.0 | + | 79.6*
COc1ccccc1OCC(=O)N1CC2(C)CC1CC(C)(C)C2 (stereo not drawn) | 5.4 | -1.3 | 11.2 | 7.8 | i | 0.0
COc1ccc(OCC(O)CNC(=O)c2sccc2Cl)cc1 (stereo not drawn) | -1.5 | -2.8 | 17.1 | -4.6 | i | -13.6
CN(C)/C=C1\C(=O)N(c2ccc(Cl)c(Cl)c2)CS1(=O)=O | -1.0 | -3.9 | -9.0 | 4.1 | i | -5.7
O=[N+]([O-])c1ccc(-c2ccc(/C=N/c3c(-c4ccco4)nc4ccccn34)o2)c(Cl)c1 | 3.2 | x | x | 11.7 | i | 33.8
CCOc1ccccc1N1CCN(C(=O)c2cc(S(=O)(=O)N(C)C)ccc2N2CCCC2)CC1 | x | x | 2.4 | x | x | x
CCc1cc(=O)oc2c3c(cc(OCC(=O)NCCCCCC(=O)O)c12)OC(C)(C)CC3 | x | 4.3 | -17.3 | 53.1* | i | -5.6
c1coc(-c2cnc3ccccc3n2)c1 | x | x | 26.9 | x | x | x
Oc1cccc(C=NCc2ccccc2)c1O | 1.6 | 3.3 | -1.5 | 60.6 | + | 90.3*
Cc1nc2ccccn2c1/C(O)=C1\C(=O)C(=O)N(CCN(C)C)C1c1ccco1 (stereo not drawn) | 0.8 | -13.8 | 50.3* | 5.2 | i | 8.7
O=C(O)CCN1C(=O)/C(=C\c2ccc(-c3nc4ccccc4s3)o2)SC1=S | 19.7 | 9.8 | -78.6 | 34.2 | + | 101.3*
O=C(CN1c2cccc3cccc(c23)S1(=O)=O)Nc1ccc(S(=O)(=O)N2CCOCC2)cc1 | 22.8 | 56.1* | -5.0 | 30.3 | i | 18.0
COC(=O)CCC(=O)OC1(C)C(=O)C=C2C=C3CCCN3C=C2C1=O (stereo not drawn) | 10.6 | 5.3 | -7.4 | 36.3 | + | 106.7*

Source: PubChem BioAssay
